Shown are actives, neighbours in structure and some others; about 1.5% of the full set was active somewhere.
GASC-1 inh: blocks human GASC-1 demethylase activity; Q9H3R0; inhibition, % at 2.35 µM; AID 2099; GST-JMJD2C(1-420) H3K9me3 demethylation, DELFIA europium; actives 0.069% (n = 330,000);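 active = more than half of a compound's replicate wells show inhibition beyond 50%, single wells judged on their own value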;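 note: signal counts dimethyl H3K9 product captured on neutravidin plate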
NR2E3 ag-1: activates human photoreceptor nuclear receptor NR2E3; Q9Y5X4; GST-NR2E3/biotin-RetCOR TR-FRET, 1536-well; inhibition of corepressor binding, % at 4.78 µM; actives 0.12% (n = 320,000);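 active = percent inhibition above the cutoff of mean plus 3 SD of all tested compounds, set per screening campaign, cut at about 20% in these data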
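system = GST-tagged NR2E3 plus biotinylated RetCOR corepressor | input = 1.35 nM GST-NR2E3 | also added = 7 nM biotin-RetCOR | schedule = 5 h incubation at 4 °C | measured by = TR-FRET with europium anti-GST and streptavidin-D2, 340 nm excitation | read-out = percent loss of FRET ratio relative to control wells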
697 NFkB inh: inhibitors of the PMA/ionomycin-induced NF-kB reporter in 697 B cells; inhibition, % at 4 µM; 697 B-cell NF-kB luciferase reporter, 16 h; actives 0.33% (n = 330,000); AID 435022; in the data active = inhibition above about 35%
GalR3 antag: human GalR3 antagonism; O60755; HEK293 GalR3-CNG cAMP membrane potential fluorescence; galR3 body fused to GalR1 C-terminus; inhibition, % at 3 µM; actives 0.44% (n = 360,000); AID 651719;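 active = inhibition above the screen-wide average plus 3 SD, cut at about 13% in these data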;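 note: forskolin and galanin both at EC90 stimulate the cells; cAMP rise reported by CNG channel membrane potential dye signal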
Target sequence (O60755 1-299 limits assumed): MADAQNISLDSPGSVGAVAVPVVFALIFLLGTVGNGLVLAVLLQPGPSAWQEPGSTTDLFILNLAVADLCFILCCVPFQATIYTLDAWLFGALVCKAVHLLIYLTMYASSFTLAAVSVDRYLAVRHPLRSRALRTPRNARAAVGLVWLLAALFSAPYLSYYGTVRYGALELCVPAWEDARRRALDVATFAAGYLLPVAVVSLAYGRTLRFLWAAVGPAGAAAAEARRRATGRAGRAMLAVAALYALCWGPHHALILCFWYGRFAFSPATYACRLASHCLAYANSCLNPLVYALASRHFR
NR2E3 ag-2: agonists of human NR2E3 nuclear receptor; Q9Y5X4; CHO-S Gal4-NCOR/VP16-NR2E3 two-hybrid, luciferase; inhibition of corepressor binding, % at 3.98 µM; actives 0.35% (n = 360,000); AID 602229;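 active = inhibition above the mean of all tested compounds plus 3 SD, cut at about 70% in these data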;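 note: higher means lower luciferase signal from less NR2E3 corepressor binding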
Jurkat NFkB inh: lowers PMA/ionomycin-induced NF-kB signal in Jurkat cells. PMA/ionomycin-induced NF-kB luciferase reporter, luminescence. inhibition, % at 4 µM. actives 0.53% (n = 330,000). AID 435003; in the data active = inhibition above about 50%
NR2E3 ag conf: NR2E3 agonism confirmed in two-hybrid assay; shares compounds with NR2E3 ag-2; CHO-S mammalian two-hybrid NR2E3-NCOR, luciferase luminescence; inhibition, % at 3.98 µM; actives 51% (n = 2,300); AID 624378;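 active = average inhibition above a cutoff equal to the mean inhibition of all tested compounds plus one SD, cut at about 70% in these data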
GAL4-VP16 luc: counter-screen for NR2E3 agonists: GAL4-VP16 reporter inhibitors; actives 29% (n = 2,300); inhibition, % at 3.98 µM; shares compounds with NR2E3 ag-2; CHO-S GAL4-VP16 luciferase reporter, luminescence; AID 624379;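 active = mean inhibition above a cutoff equal to the average over all tested compounds plus one standard deviation, cut at about 70% in these data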;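 note: luciferase from a UAS reporter driven by GAL4-VP16 transactivation; higher means less reporter light so more repression of VP16 activity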
Each line names hits and unclear results; the compound was inactive in the other large screens (follow-up assays come after a bar, where shown).

O=C(Oc1ccc(N2C(=O)CCC2=O)cc1)c1ccccc1Cl	none
COC(=O)[C@]12C[C@H](CC(=O)NCc3cccs3)C(=O)N(Cc3ccccc3)C1=C[C@H](C1CCCC1)O[C@@H]2C	none (no result: GASC-1 inh, NR2E3 ag-1, 697 NFkB inh, NR2E3 ag-2, Jurkat NFkB inh)
O=C(Cn1cnc2ccccc21)Nc1ccc2c(c1)OCCCO2	none | NR2E3 ag conf inactive | GAL4-VP16 luc inactive
CC(C)Oc1ccc(C(=O)NC2CCCCC2)cc1	none
Cc1cc(NNC(=O)c2cccc(C(F)(F)F)c2)nc2c1c(C)nn2C	none | NR2E3 ag conf 87 | GAL4-VP16 luc inactive
CSc1ncccc1C(=O)OCC(=O)NC(N)=O	none
CC(C)(C)OC(=O)NCc1ccc(CNC(=O)c2nc[nH]c2C(=O)NCc2ccc(CNC(=O)OC(C)(C)C)cc2)cc1	none (no result: NR2E3 ag-1)
COCCN(C(=O)COC(=O)C1CCC(C(C)(C)C)CC1)c1c(N)n(Cc2ccccc2)c(=O)[nH]c1=O (configuration not stated)	none
COc1ccc(C)cc1NC(=O)C1CCN(C(=O)Cc2ccccc2)CC1	none
COc1ccc(-c2nn(-c3ccccc3)cc2/C=N/O)cc1OC	none | NR2E3 ag conf inactive | GAL4-VP16 luc inactive
COc1ccc(Sc2nc(-c3ccccn3)ncc2OC)cc1	NR2E3 ag-2 91.6 | NR2E3 ag conf inactive | GAL4-VP16 luc inactive
O=C(c1cc(COc2ccc3ncccc3c2)on1)N1CCCCCC1	GalR3 antag 41, NR2E3 ag-2 71 | NR2E3 ag conf 95 | GAL4-VP16 luc 76
COc1ccc(C(=O)N2CCN(c3cccc(Cl)c3)CC2)cc1	none
COc1cccc(NC(=O)CN(C)CC(=O)Nc2ccc(C)c([N+](=O)[O-])c2)c1	none
Cn1c(=N)n(CC(=O)c2ccc(F)cc2)c2ccccc21	none
Cc1nc(NCc2ccc3c(c2)OCO3)c2oc3ccccc3c2n1	none | NR2E3 ag conf inactive | GAL4-VP16 luc inactive
O=C1c2cc(O)c(O)cc2OC(c2ccc(O)c(O)c2)C1O (configuration not stated)	none (no result: GASC-1 inh, NR2E3 ag-1, 697 NFkB inh, Jurkat NFkB inh)
C[C@@H](C(=O)Nc1ccc2c(c1)OCCO2)n1c(=O)[nH]c2ccccc2c1=O	none | NR2E3 ag conf inactive | GAL4-VP16 luc inactive
Cc1ccc(C2C(/C=C3/SC(=S)NC3=O)=C(c3cccs3)Oc3ccccc32)cc1 (configuration not stated)	NR2E3 ag-2 74.2 | NR2E3 ag conf 87.1 | GAL4-VP16 luc inactive
Cc1ccc2c(c1C)-c1c(ccc(C)c1C)C(=O)C2=O	none (no result: GASC-1 inh, NR2E3 ag-1, 697 NFkB inh, Jurkat NFkB inh) | NR2E3 ag conf inactive | GAL4-VP16 luc inactive
COc1ccc(O)c(/C=N/Nc2nc(Nc3ccccc3)nc(-n3nc(C)cc3C)n2)c1	NR2E3 ag-2 96 | NR2E3 ag conf inactive | GAL4-VP16 luc inactive
COCCn1c(=S)[nH]c2cc(C(=O)NC3CCCC(C)C3C)ccc2c1=O (configuration not stated)	none (no result: GASC-1 inh, NR2E3 ag-1, 697 NFkB inh, Jurkat NFkB inh)
Cc1ccsc1C(=O)NNC(=O)c1cccc(S(=O)(=O)N2CCCC2)c1	none
O=C(O)c1ccc(N/N=C/c2cn(Cc3ccccc3F)c3ccccc23)cc1	none
COc1cc(/C=N/Nc2nc(Nc3ccc(C)cc3)nc(-n3nc(C)cc3C)n2)cc(OC)c1OC	none | NR2E3 ag conf inactive | GAL4-VP16 luc inactive
NC(=O)c1ccc(NC(=O)Nc2ccc3c(c2)OCO3)cc1	none
CCOc1ccc(/C(C)=N/N2C(=O)C(CC(=O)Nc3ccc(OC)cc3[N+](=O)[O-])SC2=Nc2cccc(C)c2C)cc1 (configuration not stated)	none
COc1ccc(CNS(=O)(=O)c2ccc3c(c2)N(C(C)=O)CC(C)S3)cc1 (configuration not stated)	none | NR2E3 ag conf inactive | GAL4-VP16 luc inactive

Compound activity: PubChem BioAssay, several laboratories
